Most compounds without a hit are left out; they make up all but 4.8% or so of the library.
CSC inhib: cancer stem cell viability inhibitors, primary screen, luminescence; cancer stem cell-like cells viability; inhibition, % at 7.5 µM; 300,000 compounds, 1.1% hits; in the data active = inhibition above about 75%; tested in HMLE shEcad cells
XBP1 UPR activ: activators of adaptive XBP1 UPR arm, primary screen, cell-based, CHO-XBP1 luciferase reporter, luminescence, uHTS; IRE1-XBP1 UPR activation; percent of tunicamycin response, DMSO as zero; activation, % at 20 µM; 330,000 compounds, 0.33% hits; AID 463104, 2010;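 active = versus positive control, 20 µM dose yields 30% or more activation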
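Assay system: CHO-XBP1 luciferase reporter cells; Schedule: 6 h treatment, 37 °C; Detection: glow luminescence from Steady-Glo reagent; Benchmarks: high control tunicamycin 10 µg/mL final, low control DMSO vehicle only.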
Mdm2 MdmX PPI: inhibitors of human Mdm2-MdmX association, primary screen, cell-based, luminescence, split luciferase, SaOS-2, uHTS | Protein Mdm4 (Homo sapiens) + E3 ubiquitin-protein ligase Mdm2 (Homo sapiens), … | SaOS-2 split-luciferase Mdm2/MdmX complementation | inhibition, % at 8 µM | 330,000 compounds, 3% hits;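 active = inhibition of at least 50% at 8 µM in the primary screen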
Target sequence (O15151 whole entry, looked up): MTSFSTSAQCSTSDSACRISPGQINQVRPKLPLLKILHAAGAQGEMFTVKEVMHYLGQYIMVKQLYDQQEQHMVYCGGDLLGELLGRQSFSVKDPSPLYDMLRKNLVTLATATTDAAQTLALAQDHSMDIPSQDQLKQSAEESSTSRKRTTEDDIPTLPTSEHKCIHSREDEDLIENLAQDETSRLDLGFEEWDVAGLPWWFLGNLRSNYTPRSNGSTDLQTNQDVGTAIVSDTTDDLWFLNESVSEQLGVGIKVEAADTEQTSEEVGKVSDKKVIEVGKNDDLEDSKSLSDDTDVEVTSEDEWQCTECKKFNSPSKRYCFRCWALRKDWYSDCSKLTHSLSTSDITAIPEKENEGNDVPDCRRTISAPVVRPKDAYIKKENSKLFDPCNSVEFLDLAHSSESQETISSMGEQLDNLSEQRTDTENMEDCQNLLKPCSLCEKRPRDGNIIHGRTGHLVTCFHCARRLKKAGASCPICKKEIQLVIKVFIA
Target sequence (Q00987 whole entry, looked up): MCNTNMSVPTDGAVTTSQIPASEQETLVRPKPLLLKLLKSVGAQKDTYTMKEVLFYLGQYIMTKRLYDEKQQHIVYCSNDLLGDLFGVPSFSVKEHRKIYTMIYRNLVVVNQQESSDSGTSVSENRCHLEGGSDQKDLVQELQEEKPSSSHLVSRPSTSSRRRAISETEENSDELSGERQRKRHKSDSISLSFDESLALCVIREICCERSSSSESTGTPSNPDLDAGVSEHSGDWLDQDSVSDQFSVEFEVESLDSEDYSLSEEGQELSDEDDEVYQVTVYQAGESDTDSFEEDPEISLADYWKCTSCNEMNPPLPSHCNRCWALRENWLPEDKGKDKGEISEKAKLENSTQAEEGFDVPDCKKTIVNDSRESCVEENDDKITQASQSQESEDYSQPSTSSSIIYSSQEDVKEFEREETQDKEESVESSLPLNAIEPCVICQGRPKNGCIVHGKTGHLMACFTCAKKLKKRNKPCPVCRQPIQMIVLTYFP
SKKanGAS inh: S. pyogenes SKKanGAS growth inhibitors in kanamycin, primary screen, streptokinase expression inhibitor project, SKKanGAS strain, BacTiter-Glo luminescence. AID 1662, 2009. inhibition, % at 7.5 µM. 300,000 compounds, 1.3% hits. 6 h;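 active = mean replicate score, as percent of positive control median, at least 50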;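 also: strain carries kanamycin resistance gene driven by streptokinase promoter and grows in 40 µg/ml kanamycin; loss of luminescence reflects streptokinase promoter inhibition or plain growth inhibition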
Beta apoptosis: inhibitors of cytokine-induced beta cell apoptosis, primary screen, luminescence; INS-1E cytokine-induced death, ATP luminescence, 48 h; percent of positive-control rescue, neutral wells zero; protection from apoptosis, % (no concentration beside the values); 300,000 compounds, 0.8% hits;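 active = Every replicate reaches about 75%, or at least half do and their mean reaches it too, limit read from the data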;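 also: higher means more ATP so stronger rescue from cytokine killing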
CHOP UPR activ: activators of apoptotic CHOP UPR arm, primary screen, cell-based, CHO-CHOP luciferase reporter, luminescence, uHTS; UPR activation; percent of tunicamycin response over DMSO baseline; activation, % at 10 µM; 330,000 compounds, 0.34% hits;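 active = at 10 µM dose, activation of 40% or more, normalized to positive control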
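Dosing – one dose, 10 µM in 0.5% DMSO · System – CHO-CHOP cells, stable luciferase reporter of PERK-eIF2a-CHOP signalling · Input – 500 cells/well · Control set – tunicamycin 10 µg/mL final as positive, DMSO-only wells as negative · Timing – 6 h compound treatment, 37 °C · Measure – % activation vs tunicamycin · Technique – luminescence read with Steady-Glo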
Large screens that a line does not name were inactive.

Cc1onc(-c2ccccc2)c1C(=O)NN1CCOCC1	none (no result: SKKanGAS inh)
COc1ccc(C(=O)NNC(=S)NC(=O)c2ccc(OC)cc2)cc1	SKKanGAS inh 94 (no result: Beta apoptosis)
COc1ccc(/C=C/C(=O)c2ccncc2)c2ccccc12	CSC inhib 176, Beta apoptosis 100
O=C(Nc1nnc(-c2cccs2)o1)c1cc(-c2ccccc2)nc2ccccc12	SKKanGAS inh 92
Cc1nn(-c2ccccc2)c2nc(N)c(C#N)c(-c3ccc(C(C)(C)C)cc3)c12	CSC inhib 94
Cc1ccc(NC(=O)COc2ccccc2C(=O)Nc2ccccc2)cc1Cl	none
COc1ccc(C(=O)NC(=S)NNC(=O)c2cccc(C)c2)cc1	SKKanGAS inh 113
CCN1CCN(c2nnc(-c3ccc(C)cc3)c3ccccc23)CC1	none
COc1ccc(C(=O)CC(=O)C(=O)Nc2ccccc2C(F)(F)F)cc1	SKKanGAS inh 84.6
Cc1ccc(C)c(NC(=O)CN2C(=O)COc3ccc(S(=O)(=O)N4CCCC4)cc32)c1	none
Cc1cccc2sc(NNC(=O)c3ccc(S(=O)(=O)N4CCCC(C)C4)cc3)nc12 (stereo not given)	CSC inhib 127.6, SKKanGAS inh 91.4, Beta apoptosis 102.4 (no result: XBP1 UPR activ, Mdm2 MdmX PPI, CHOP UPR activ)
CCOC(=O)N1CCN(C(=O)c2ccc3c(c2)NC(=O)/C(=C/c2ccccc2)S3)CC1	SKKanGAS inh 92.9
O=C(Nc1ccc(Br)cc1)Nc1ccccc1F	none
COCCCN(Cc1cccs1)S(=O)(=O)c1csc(C(N)=O)c1	none
O=C(NCc1ccc(F)cc1)c1cccc2c1C(=O)c1ccc(Cl)cc1S2(=O)=O	none (no result: SKKanGAS inh)
Cc1cc(C(=O)Nc2ccccc2C(=O)O)ccc1NC(=O)COc1cccc(C)c1C	SKKanGAS inh 54
O=C(c1ccc(Cl)cc1)c1c[nH]c(C(=O)NNc2ccccc2)c1	CSC inhib 95.2
S=C1NC[C@H](CC2CCCCC2)N1CCCCC1CCCCC1	SKKanGAS inh 76.2
O=c1[nH]c(NCCCO)nc2c1C1(CCCC1)Cc1ccccc1-2	Beta apoptosis 104
O=C(Nc1ccccc1)OCCOc1ccc(Br)cc1	none
CC(NC(=O)c1ccco1)c1nc(-c2ccccc2)no1 (stereo not given)	none
CN1CCN(C2=C(NS(=O)(=O)c3cccs3)C(=O)c3ccccc3C2=O)CC1	Beta apoptosis 93
Cc1ccc(-n2nnnc2Sc2ccc(S(=O)(=O)NCCN(C)C)cc2[N+](=O)[O-])cc1	CSC inhib 99 (no result: XBP1 UPR activ, Mdm2 MdmX PPI, CHOP UPR activ)
Cc1ccc(CNC(=O)CN(C(=O)N2CCN(C)CC2)S(=O)(=O)c2ccc(C)cc2)cc1	none (no result: CSC inhib)
O=C(NCC1OCCCN1S(=O)(=O)c1cc(F)ccc1F)C(=O)NC1CCCC1 (stereo not given)	none
COC(=O)c1sccc1NS(=O)(=O)c1ccccc1[N+](=O)[O-]	none (no result: CSC inhib, SKKanGAS inh, Beta apoptosis)
COc1ccc(CN(C)c2ccc(S(=O)(=O)N3CCN(C)CC3)cc2[N+](=O)[O-])cc1OC	Beta apoptosis 102 (no result: CSC inhib, SKKanGAS inh)
C/C(=N\Nc1nc(C)cc(-c2ccccc2)n1)c1cccc(N)c1	Beta apoptosis 89
Cc1ccc(Cl)cc1NC(=O)c1ccccc1OCC(=O)Nc1ccc(Cl)cc1	CSC inhib 78
COc1ccc(OC)c(C(=O)COC(=O)COc2ccccc2F)c1	none (no result: CSC inhib, SKKanGAS inh, Beta apoptosis)
Fc1cc(F)c(C2SCCN2C(=S)Nc2cccc(C(F)(F)F)c2)c(F)c1 (stereo not given)	SKKanGAS inh 50
Cc1cc(=O)oc2c(C)c(OC(C)C(=O)Nc3ccc(N4CCC(C)CC4)cc3)ccc12 (stereo not given)	none
Cc1ccc(CNC(=O)c2cc(S(=O)(=O)N3CCCCC3)ccc2N2CCOCC2)cc1	none (no result: CSC inhib, SKKanGAS inh)
Cc1occc1C(=O)NNC(=S)NC(=O)COc1ccc(Cl)cc1Cl	SKKanGAS inh 78.0 (no result: CSC inhib)
Oc1ccccc1N=Nc1ccccc1O	SKKanGAS inh 59 (no result: CSC inhib, XBP1 UPR activ, Mdm2 MdmX PPI, Beta apoptosis, CHOP UPR activ)
COC(=O)c1ccc(COc2ccccc2/C=C(\C#N)C(=O)Nc2c(C)cc(C)cc2C)cc1	CSC inhib 117.0
COc1cnc(-c2ccccn2)nc1Oc1ccccc1Cl	SKKanGAS inh 71
CCC(=O)NC(c1ccco1)c1cc(Cl)c2cccnc2c1O (stereo not given)	none
COc1cc(NC(=O)C2CC(c3c(F)cccc3Cl)=NO2)cc(OC)c1OC (stereo not given)	none
COc1ccc(CN(C)S(=O)(=O)c2nnc(NC(=O)c3cccc(F)c3)s2)cc1OC	SKKanGAS inh 60.2
CCOC(=O)/C=C/[C@H]1CCc2cccc(C)c2O1	none (no result: SKKanGAS inh)
COC1CCCN(Cc2cn(C)nc2-c2ccc(Oc3ccccc3)cc2)C1 (stereo not given)	none
O=C(/C=C/c1ccc(F)cc1)c1ccccc1Br	CSC inhib 108
COc1nc(Cl)cn(-c2ccc(C)cc2)c1=O	none
COc1ccc(OCCCC(=O)Nc2nc(-c3ccccn3)cs2)cc1	SKKanGAS inh 73
COc1ccc(N2C(N)=NC(N)=NC23CCCC3)cc1	none
Cc1cc(N2CCN(c3ccc(C(F)(F)F)cc3[N+](=O)[O-])CC2)c2ccccc2n1	CSC inhib 97.3
CC(C)CCN(C(=O)c1cn2ccccc2n1)c1c(N)n(Cc2ccccc2)c(=O)[nH]c1=O	none (no result: CSC inhib, SKKanGAS inh, Beta apoptosis)
O=C(Nc1nccs1)c1c(O)c2cccc3c2n(c1=O)CCC3	SKKanGAS inh 100 (no result: CSC inhib)
NS(=O)(=O)c1ccc(NC(=O)COC(=O)c2ncc(Cl)c(Cl)c2Cl)cc1	none (no result: SKKanGAS inh)
Brc1ccc(CNc2ccc3ncccc3c2)cc1	none
O=C(Cc1ccccc1)NCCS(=O)(=O)N1CCN(c2ccccc2)CC1	SKKanGAS inh 54 (no result: CSC inhib)
O=C(Nc1nc(-c2ccccc2)cs1)C1CCCO1 (stereo not given)	none (no result: CSC inhib, Beta apoptosis)
Cc1ccc(S(=O)(=O)NCCSc2nnnn2-c2ccc(C(N)=O)cc2)cc1	none
CS(=O)(=O)c1ccc(Cl)c(NC(=O)c2cc(S(=O)(=O)N3CCOCC3)ccc2N2CCCC2)c1	none
COCCn1c(C)cc(C(=O)CSc2ccc(NC(C)=O)cc2)c1C	none
COc1cc(/C=N/NS(=O)(=O)c2ccc3ccccc3c2)ccc1OCc1ccc(C(=O)O)cc1	SKKanGAS inh 55
COC(=O)N/N=C/c1cc([N+](=O)[O-])cc(Br)c1O	none
Cc1ccccc1NCc1ccc([N+](=O)[O-])s1	CSC inhib 94
